Measurements published in article PMC3313489 (European journal of lipid science and technology : EJLST, 2011).
Read-outs that look alike come from different tables or passages of the source.

Key:
PMPMEase [1] = molecular target: T1, PMPMEase (Sus scrofa, UniProt Q29550); assay: PMPMEase enzyme assay with RD-PNB substrate; type: biochemical, porcine; settings: for decrease in PMPMEase inhibitory potency relative to AA: from IC50 values, AA as comparator
T1 sequence (Q29550 19-566): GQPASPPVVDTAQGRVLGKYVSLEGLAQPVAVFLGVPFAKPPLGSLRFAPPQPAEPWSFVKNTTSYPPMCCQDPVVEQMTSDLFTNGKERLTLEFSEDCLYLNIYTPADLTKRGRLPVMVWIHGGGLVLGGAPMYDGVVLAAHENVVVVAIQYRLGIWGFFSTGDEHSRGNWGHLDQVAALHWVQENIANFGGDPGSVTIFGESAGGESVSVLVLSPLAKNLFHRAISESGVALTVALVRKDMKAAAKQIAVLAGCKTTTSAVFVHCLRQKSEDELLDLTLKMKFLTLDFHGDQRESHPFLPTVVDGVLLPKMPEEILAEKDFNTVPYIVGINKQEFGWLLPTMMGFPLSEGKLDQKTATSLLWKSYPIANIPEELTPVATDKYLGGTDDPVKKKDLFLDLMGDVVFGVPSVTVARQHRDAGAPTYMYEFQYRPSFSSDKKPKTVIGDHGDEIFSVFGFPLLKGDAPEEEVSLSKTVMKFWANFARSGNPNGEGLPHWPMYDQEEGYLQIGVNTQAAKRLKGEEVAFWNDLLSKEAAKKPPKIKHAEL

PMPMEase [2] = molecular target: T2, PMPMEase (Homo sapiens, UniProt P23141); assay: PMPMEase activity in lysates of FFA-treated SH-SY5Y cells; type: cell-based; settings: DMSO-induced degenerated cells, non-specific cytotoxic agent
T2 sequence (P23141 18-567): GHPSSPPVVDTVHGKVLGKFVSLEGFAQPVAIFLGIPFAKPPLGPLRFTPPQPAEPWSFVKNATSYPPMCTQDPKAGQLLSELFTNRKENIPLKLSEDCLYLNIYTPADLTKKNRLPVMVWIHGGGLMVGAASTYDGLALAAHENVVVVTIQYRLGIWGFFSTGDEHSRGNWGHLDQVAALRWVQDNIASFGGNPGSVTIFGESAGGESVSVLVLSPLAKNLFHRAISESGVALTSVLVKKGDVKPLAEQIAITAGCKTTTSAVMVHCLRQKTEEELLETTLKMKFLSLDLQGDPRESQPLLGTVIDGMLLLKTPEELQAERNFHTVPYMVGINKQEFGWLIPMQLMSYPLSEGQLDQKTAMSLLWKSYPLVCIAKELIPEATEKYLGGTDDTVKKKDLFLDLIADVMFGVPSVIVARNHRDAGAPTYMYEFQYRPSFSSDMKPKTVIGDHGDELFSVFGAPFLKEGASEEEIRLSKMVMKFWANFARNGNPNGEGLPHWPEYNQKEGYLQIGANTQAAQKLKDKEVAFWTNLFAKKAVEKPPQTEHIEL
Outline: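 SH-SY5Y cells were seeded in 24-well plates at 5 × 10^5 and exposed to fatty acids (0–200 μM) or DMSO for 24 h, then lysed in medium with Triton X-100. Lysate was incubated at 37 °C with RD-PNB in 100 mM Tris-HCl, pH 7.4. Reactions were stopped with methanol on ice and spun, and product was measured by RP-HPLC (UV 260 nm). Means ± S.E.M.; ANOVA with Dunnett's test.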

[3] = system: Human neuroblastoma SH-SY5Y cells; assay: Cell viability, resazurin reduction; type: cell-based; settings: for degeneration of the cells: 10 μM (printed for AA), 72 h, Figure 4C
[4] = purified PMPMEase 5 μg, RD-PNB 1 mM, 37°C, pH 7.4
[5] = purified PMPMEase 5 μg, RD-PNB 1 mM, 15 min pre-incubation, 37°C, pH 7.4

| Compound | IC50 (PMPMEase [1]) [µM] | Ki (PMPMEase [1]) [µM] | further results |
| --- | --- | --- | --- |
| CCCCCC/C=C\CCCCCCCC(=O)O [Palmitoleic acid] | 37 | 1 |  |
| CC/C=C\C/C=C\C/C=C\CCCCCCCC(=O)O [Linolenic acid] | 22 |  |  |
| CCCCCCCCCC(=O)O [Decanoic acid] | > 1000 | > 28 |  |
| CCCCC/C=C\C/C=C\CCCCCCCC(=O)O [Linoleic acid] | 64 | 1.8 |  |
| CCCCCCCCCCCCCC(=O)O [Myristic acid] | 100 | 2.8 |  |
| C[S+](C)[O-] [DMSO, dimethylsulfoxide] |  |  | loss of PMPMEase enzyme activity in degenerated cells (PMPMEase [2]): 49 ± 3% |
| CCCCC/C=C\C/C=C\C/C=C\C/C=C\CCCC(=O)O [Arachidonic acid] | 6.6 |  | degeneration of the cells [3]: 99 ± 0.1% |
| CCCCC[C@H](O)/C=C/[C@@H]1[C@@H](CCCCCCC(=O)O)[C@H](O)C[C@H]1O [Prostaglandin F1β] |  |  | Ki (PMPMEase [1]; [4]): > 28 µM; IC50 (PMPMEase [1]; [5]): > 1000 µM |
| CCCCCCCC/C=C\CCCCCCCCCCCC(=O)O [Erucic acid] | > 1000 | > 28 |  |
| CCCCCCCCCCCCCCCCCCCC(=O)O [Arachidic acid] | > 1000 | > 28 | effect on cell viability (in words) ([3]; 200 μM, 24 h exposure, listed as ARA): no effect on cell viability |
| CCCCCCCC/C=C/CCCCCCCC(=O)O [Elaidic acid] | > 1000 | > 28 |  |
| CCCC/C=C\CCCCCCCC(=O)O [Myristoleic acid] | 63 | 1.8 |  |
| CC/C=C\C/C=C\C/C=C\C/C=C\C/C=C\CCCC(=O)O [Eicosapentaenoic acid] | 12 |  |  |
| CCCCCCCCCCCC(=O)O [Lauric acid] |  |  | Ki (PMPMEase [1]; [4]): 6.5 µM; IC50 (PMPMEase [1]; [5]): 230 µM |
| CCCCCCCCCCCCCCCC(=O)O [Palmitic acid] | > 1000 | > 28 |  |
| CCCCCCCC/C=C\CCCCCCCC(=O)O [Oleic acid] | 53 | 1.5 |  |
| CCCCCCCC(=O)O [Octanoic acid] | > 1000 | > 28 |  |
| CC/C=C\C/C=C\C/C=C\C/C=C\C/C=C\C/C=C\CCC(=O)O [Docosahexaenoic acid] | 130 |  |  |

More lines, main results first:

| IC50 (PMPMEase [1]) [µM] | Ki (PMPMEase [1]) [µM] | Compound | further results |
| --- | --- | --- | --- |
| 420 |  | CCCCC[C@H](O)/C=C/[C@H]1C=CC(=O)[C@@H]1C/C=C\CCCC(=O)O [Prostaglandin A2] | decrease in PMPMEase inhibitory potency relative to AA (PMPMEase [1]): over 63 fold |
| > 1000 | > 28 | CCCCC[C@H](O)/C=C/[C@H]1C=CC(=O)[C@@H]1CCCCCCC(=O)O [Prostaglandin A1] |  |
| > 1000 | > 28 | CCCCC[C@H](O)/C=C/[C@@H]1[C@@H](C/C=C\CCCC(=O)O)[C@@H](O)C[C@H]1O [Prostaglandin F2α] | degeneration of the cells [3]: 19 ± 5.6% |
| > 1000 |  | CCCCC[C@H](O)/C=C/[C@H]1[C@H](O)CC(=O)[C@@H]1CCCCCCC(=O)O [Prostaglandin E1] |  |
| > 1000 | > 28 | CCCCCCCCCCCCCCCCCC(=O)O [Stearic acid] |  |
| > 1000 |  | CCCCC[C@H](O)/C=C/[C@H]1[C@H](O)CC(=O)[C@@H]1C/C=C\CCCC(=O)O [Prostaglandin E2] | decrease in PMPMEase inhibitory potency relative to AA (PMPMEase [1]): > 150 fold; degeneration of the cells [3]: 34 ± 4.0% |
| 580 |  | CCCCC[C@H](O)/C=C/C1=C(CCCCCCC(=O)O)C(=O)CC1 [Prostaglandin B1] |  |
